How the values were obtained:
K562 = assay: Growth inhibition of human K562 cells expressing p210Bcr/Abl after 96 hrs by trypan blue exclusion assay; type: functional, cell-based; conditions: K562, 96 h
Summary of the method: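 K562 cells were kept in RPMI with 10% FBS and penicillin–streptomycin at 37 °C under 5% CO2. Cells were seeded at 1 × 10^5 cells/mL with a range of compound concentrations, using DMSO as the negative control. After 96 h, viability was counted by Trypan blue exclusion and expressed as percent of DMSO control to derive GI50.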

DU-145 = assay: Growth inhibition of human DU145 cells after 96 hrs by trypan blue exclusion assay; type: functional; conditions: DU-145, 96 h

Compound	GI50 (K562) [µM]	GI50 (DU-145) [µM]
O=C(/C(=C\c1ccc(-c2ccccc2)s1)SCc1ccc(F)cc1)c1ccc(Br)cc1	50	> 100
Cc1ccc(CS/C(=C/c2ccc(Cl)cc2)C(=O)c2ccc(Cl)cc2)cc1	1	10
O=C(/C(=C\c1c[nH]c2ccccc12)S(=O)(=O)Cc1ccc(F)cc1)c1ccc(Cl)cc1	50	50
COc1cc(OC)c(/C=C(\C(=O)c2ccc(Br)cc2)S(=O)(=O)Cc2ccc(Cl)cc2)c(OC)c1	25	25
Cc1ccc(CS/C(=C/c2cc([N+](=O)[O-])ccc2F)C(=O)c2ccc(Cl)cc2)cc1	1	1
Cc1ccc(S/C(=C/c2sccc2C)C(=O)c2ccc(Cl)cc2)cc1	50	50
COc1cc(OC)c(/C=C(/Sc2ccc(C)cc2)C(=O)c2ccc(Cl)cc2)c(OC)c1	25	> 100
CCOc1ccc(/C=C(/Sc2ccccc2Cl)C(=O)c2ccc(Cl)cc2)cc1OC	1	50
O=C(/C(=C\c1ccc(O)c([N+](=O)[O-])c1)Sc1ccc(Br)cc1)c1ccc(Br)cc1	1	1
O=C(/C(=C\c1ccc(O)c([N+](=O)[O-])c1)SCc1ccc(Br)cc1)C1CCNC1 (centres undefined)	> 100	> 100
COc1ccc(S(=O)(=O)/C(=C/c2ccc(Br)cc2)C(=O)c2ccc(Br)cc2)cc1	6	6
CN(C)c1ccc(/C=C(/SCc2ccc(Cl)c(Cl)c2)C(=O)c2ccc(Cl)cc2)cc1	50	50
CN(C)c1ccc(/C=C(/SCc2ccc(F)cc2)C(=O)c2ccc(C(=O)O)cc2)cc1	10	10
O=C(/C(=C\c1cc(Cl)cc(Cl)c1Cl)Sc1ccccc1Br)c1ccc(Cl)cc1	50	25
CCOc1ccc(/C=C(/Sc2ccc(C)cc2)C(=O)c2ccc(Cl)cc2)cc1OC	10	25
O=C(/C(=C\c1c(O)cc(O)cc1O)S(=O)(=O)c1ccccc1Br)c1ccc(Br)cc1	50	50
O=C(/C(=C/c1ccc(Cl)cc1)Cc1ccc(Cl)cc1)c1ccc(Cl)cc1Cl	1	10
CCOc1ccc(/C=C(\C(=O)c2ccc(Cl)cc2)S(=O)(=O)Cc2ccc(F)cc2)cc1OC	25	50
O=C(/C(=C\c1ccc(O)cc1)SCc1ccc(F)cc1)c1ccc(Br)cc1	1	10

Compound	GI50 (K562) [µM]	GI50 (DU-145) [µM]
O=C(/C(=C\c1ccc2ccccc2n1)SCc1ccc(F)cc1)c1ccc(Br)cc1	25	25
O=C(/C(=C\c1ccc(O)c(C(=O)O)c1)SCc1ccc(Br)cc1)c1ccc(Br)cc1	25	10
O=C(/C(=C\c1cc(Cl)c(O)c(Cl)c1)SCc1ccc(Br)cc1)c1ccc(Br)cc1	10	10
Cc1ccc(CS(=O)(=O)/C(=C/c2c[nH]c3ccccc23)C(=O)c2ccc(Cl)cc2)cc1	> 100	25
O=C(/C(=C\c1ccc(O)cc1)SCc1ccc(Cl)c(Cl)c1)c1ccc(Cl)cc1	1	1
O=C(/C(=C\c1ccc(Br)cc1)S(=O)(=O)Cc1ccc(F)cc1)c1ccc(Cl)cc1	50	> 100
Cc1ccc(S/C(=C/c2ccc(Oc3ccccc3)cc2)C(=O)c2ccc(Br)cc2)cc1	> 100	1
Cc1ccc(S/C(=C/c2cnc3ccccc3c2)C(=O)c2ccc(Cl)cc2)cc1	> 100	> 100
O=C(/C(=C\c1ccc(O)c(Br)c1)Sc1ccc(Br)cc1)c1c(F)c(F)c(F)c(F)c1F	1	1
COc1ccc(/C=C(\C(=O)c2ccc(Br)cc2)S(=O)(=O)Cc2ccc(Cl)cc2)c(O)c1	10	10
Cc1ccc(/C=C(/Sc2ccc(F)cc2)C(=O)c2ccc(Cl)cc2)s1	25	25
O=C(O)c1ccc(C(=O)/C(=C\c2ccc([N+](=O)[O-])c(O)c2)SCc2ccc(Br)cc2)cc1	1	10
COc1cc(OC)c(/C=C(/SCc2ccc(Cl)c(Cl)c2)C(=O)c2ccc(Cl)cc2)c(OC)c1	10	10
O=C(/C(=C\c1ccc(Cl)c([N+](=O)[O-])c1)Sc1ccc(Br)cc1)c1ccc(Br)cc1	1	10
CSc1ccc(/C=C(/SCc2ccc(C)cc2)C(=O)c2ccc(Cl)cc2)cc1	10	25
O=C(/C(=C\c1ccc([N+](=O)[O-])c(O)c1)SCc1ccc(Br)cc1)c1ccc([N+](=O)[O-])c(Cl)c1	1	1
COc1ccc(C(=O)/C(=C\c2ccc(Cl)cc2)S(=O)(=O)c2ccc(Cl)cc2)cc1	4	4
Cc1ccc(CS(=O)(=O)/C(=C/c2ccc(Cl)cc2)C(=O)c2ccc(Cl)cc2)cc1	25	25

Reference: ChEMBL document CHEMBL1240409, “Design, synthesis and evaluation of (E)-alpha-benzylthio chalcones as novel inhibitors of BCR-ABL kinase” (Bioorg Med Chem, 2010)
